Experimental data pooled from the literature.
Protocols differ between the studies behind these lines.
BCHE: Cholinesterase (BCHE, Equus caballus, UniProt P81908)
PTGS1: Prostaglandin G/H synthase 1 (PTGS1, Ovis aries, UniProt P05979)
Ar: Androgen receptor (Ar, Rattus norvegicus, UniProt P15207)
AGTR2: Type-2 angiotensin II receptor (AGTR2, Homo sapiens, UniProt P50052)

| SMILES | target | test | conditions | inhibition [%] |
| --- | --- | --- | --- | --- |
| Cc1ncc(C)n2nc(/C=C/c3nc(N4CCCC4)cc(N4CCOCC4)n3)nc12 | cGMP-inhibited 3',5'-cyclic phosphodiesterase 3B (PDE3B, Homo sapiens, UniProt Q13370) | enzyme activity, inhibitor | 10 µM | 15 |
| COc1cc2c(cc1OC)C(=O)N(Cc1ccc3ccccc3n1)C2 | BCHE | enzyme activity, inhibitor, Ellman | 1 µM | -0.7 |
| Oc1ccc(-c2ncccc2-c2nc3ccccc3s2)cc1 | PTGS1 | enzyme activity, inhibitor, absorbance | 10 µM | 12.5 |
| CCCCCCCCCCCC(=O)OC[C@@H](COP(=O)(O)OCCNC(=O)c1ccc(Cn2c(=O)[nH]c3c(N)nc(OCCOC)nc32)cc1)OC(=O)CCCCCCCCCCC | Ar | ligand displacement, radioligand | 10 µM | 55 |
| Cc1ccc(-c2nc3ccccc3s2)c(-c2ccc(S(C)(=O)=O)cc2)c1 | PTGS1 | enzyme activity, inhibitor, absorbance | 10 µM | 9.7 |
| CC(C)N1CCC[C@H]1CNC(=O)c1cn(C2CCCC2)c(=O)c2c1c1ccccc1n2C | Ar | ligand displacement, radioligand | 10 µM | 11 |
| COc1cc2c(cc1OC)C(=O)N(Cc1cccc(N3CCCCC3)n1)C2 | BCHE | enzyme activity, inhibitor, Ellman | 1 µM | 4.8 |
| Cn1cc(-c2cc(F)cc(N3CCn4c(cc5c4CCCC5)C3=O)c2CO)cc(Nc2ccc(N3CCN(C4COC4)CC3)cn2)c1=O | Dual specificity mitogen-activated protein kinase kinase 3 (MAP2K3, Homo sapiens, UniProt P46734) | enzyme activity, inhibitor | 0.1 µM | -12 |
| CS(=O)(=O)c1ccc(-c2ncc(Cl)cc2-c2nc3ccccc3s2)cc1 | PTGS1 | enzyme activity, inhibitor, absorbance | 10 µM | 0 |
| O=C(Nc1ccc(F)c(C(F)(F)F)c1)Nc1nnc(-c2ccncc2)s1 | RecQ-like DNA helicase BLM (BLM, Homo sapiens, UniProt P54132) | enzyme activity, inhibitor | 50 µM | 99 |
| COc1cc2c(cc1OC)C(=O)N(Cc1ccncc1)C2 | BCHE | enzyme activity, inhibitor, Ellman | 1 µM | -0.7 |
| Cn1cc(-c2cccc(N3CCc4c(sc5c4CC(C)(C)C5)C3=O)c2CO)cc(Nc2ccncn2)c1=O | Serine/threonine-protein kinase MRCK alpha (CDC42BPA, Homo sapiens, UniProt Q5VT25) | enzyme activity, inhibitor | 1 µM | 6 |
| CN(CCN1CCC(OC(=O)Nc2ccccc2-c2ccccc2)CC1)C(=O)c1ccc(CN2CCC(C(N)=O)CC2)cc1 | AGTR2 | ligand displacement, radioligand | 1 µM | -4 |
| COc1cc2c(cc1OC)C(=O)N(CC1CCN(Cc3ccncc3)CC1)C2 | BCHE | enzyme activity, inhibitor, Ellman | 1 µM | 8.2 |
| Nc1ccc(-c2nc3ccccc3s2)c(-c2cccc(O)c2)c1 | PTGS1 | enzyme activity, inhibitor, absorbance | 10 µM | 27.7 |
| COc1cc2c(cc1OC)C(=O)N(CC1CCN(Cc3ccc(F)nc3)CC1)C2 | BCHE | enzyme activity, inhibitor, Ellman | 1 µM | -4.8 |
| NS(=O)(=O)c1ccc(-c2ncc(Cl)cc2-c2nc3ccccc3s2)cc1 | PTGS1 | enzyme activity, inhibitor, absorbance | 10 µM | 6.6 |
| C#Cc1n[nH]c2c(-c3cn(C(C)c4ccccn4)c(=O)[nH]c3=O)cc(F)cc12 (centres unmarked) | Serine/threonine-protein kinase MARK1 (MARK1, Homo sapiens, UniProt Q9P0L2) | enzyme activity, inhibitor | 1 µM | 11.2 |
| COc1ccc(-c2ccc(N)cc2-c2nc3ccccc3s2)cc1 | PTGS1 | enzyme activity, inhibitor, absorbance | 10 µM | 65.4 |
| COc1nccc(CN2Cc3cc(OC)c(OC)cc3C2=O)n1 | BCHE | enzyme activity, inhibitor, Ellman | 1 µM | 6.1 |
| Nc1ccc(-c2nc3ccccc3s2)c(-c2ccc(O)cc2)c1 | PTGS1 | enzyme activity, inhibitor, absorbance | 10 µM | 14.2 |
| COc1ccc2[nH]cc(CCN3Cc4cc(OC)c(OC)cc4C3=O)c2c1 | BCHE | enzyme activity, inhibitor, Ellman | 1 µM | 19 |
| C[C@H](C(=O)N[C@H]1COc2ccccc2[C@@H]1S(C)(=O)=O)c1ccc(F)cc1 | AGTR2 | cell-free assay | 10 µM | 4 |
